Values joined by “and” are separate entries in the source; they are usually repeats but may differ in a detail not shown here. Identical values can stand only once.
System: Fibroblast
Assay: Multiplex assay against human fibroblast
Format: toxicity, cell-based
Method in brief: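 On a CQ1 microscope at 37°C and 5% CO2, live cells were imaged after compound addition. They had been stained at seeding with Hoechst33342, BioTracker Green Microtubule Cytoskeleton Dye, MitoTracker Red and Annexin V Alexa Fluor 680. CellPathfinder machine-learning gating assigned cells to Hoechst high-intensity objects or normal cells, normal cells to healthy, pyknosed or fragmented nuclei, and pyknosed cells to mitotic or apoptotic. Tubulin, mitochondrial-mass and membrane-permeability phenotypes are per cents of healthy-nucleus cells.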

[1] = 12 h, 1 µM, compound concentration 1 uM
[2] = 12 h, 10 µM, compound concentration 10 uM
[3] = 24 h, 1 µM, compound concentration 1 uM
[4] = 24 h, 10 µM, compound concentration 10 uM
[5] = 48 h, 1 µM, compound concentration 1 uM
[6] = 48 h, 10 µM, compound concentration 10 uM

CCOC(=O)c1cnn(-c2ccc(NC(=O)C(Cl)=C(Cl)Cl)cc2)c1C(F)(F)F
Population Apoptotic (%) [1]: 8.82% and 15% | Population Fragmented Nuclei (%) [1]: 15.65% and 11.22% | Population Healthy Nuclei (%) [1]: 61.22% and 68.37% | Population Hoechst High Intensity Objects (%) [1]: 0% | Population Membrane Permeable-Phenotype (%) [1]: 5.56% and 0% | Population Mitochondria Different-Phenotype (%) [1]: 6.67% and 10.45% | Population Mitotic Cells (%) [1]: 91.18% and 85% | Population Normal (%) [1]: 100% | Population Pyknosed Nuclei (%) [1]: 23.13% and 20.41% | Population Tubulin-Different-Phenotype (%) [1]: 8.89% and 11.94% | Total Cell Count [1]: 147 and 196 | Population Apoptotic (%) [2]: 23.28% and 49.64% | Population Fragmented Nuclei (%) [2]: 10.69% and 2.33% | Population Healthy Nuclei (%) [2]: 16.35% and 18.02% | Population Hoechst High Intensity Objects (%) [2]: 0% | Population Membrane Permeable-Phenotype (%) [2]: 7.69% and 12.9% | Population Mitotic Cells (%) [2]: 76.72% and 50.36% | Population Normal (%) [2]: 100% | Population Pyknosed Nuclei (%) [2]: 72.96% and 79.65% | Population Tubulin-Different-Phenotype (%) [2]: 42.31% and 54.84% | Total Cell Count [2]: 159 and 172 | Population Apoptotic (%) [3]: 32.35% and 26.32% | Population Fragmented Nuclei (%) [3]: 13.42% and 8.93% | Population Healthy Nuclei (%) [3]: 63.76% and 82.59% | Population Hoechst High Intensity Objects (%) [3]: 0% | Population Membrane Permeable-Phenotype (%) [3]: 1.05% and 1.08% | Population Mitochondria Different-Phenotype (%) [3]: 5.26% and 3.78% | Population Mitotic Cells (%) [3]: 67.65% and 73.68% | Population Normal (%) [3]: 100% | Population Pyknosed Nuclei (%) [3]: 22.82% and 8.48% | Population Tubulin-Different-Phenotype (%) [3]: 12.63% and 12.43% | Total Cell Count [3]: 149 and 224 | Population Apoptotic (%) [4]: 37.76% and 80.65% | Population Fragmented Nuclei (%) [4]: 17.09% and 8.6% | Population Healthy Nuclei (%) [4]: 20.89% and 24.73% | Population Hoechst High Intensity Objects (%) [4]: 0% | Population Membrane Permeable-Phenotype (%) [4]: 15.15% and 43.48% | Population Mitochondria Different-Phenotype (%) [4]: 0% and 19.57% | Population Normal (%) [4]: 100% | Population Pyknosed Nuclei (%) [4]: 62.03% and 66.67% | Population Tubulin-Different-Phenotype (%) [4]: 39.39% and 84.78% | Total Cell Count [4]: 158 and 186 | Population Apoptotic (%) [5]: 35.29% and 26.67% | Population Fragmented Nuclei (%) [5]: 12.65% and 7.11% | Population Healthy Nuclei (%) [5]: 77.11% and 86.22% | Population Hoechst High Intensity Objects (%) [5]: 0% | Population Membrane Permeable-Phenotype (%) [5]: 0.78% and 1.55% | Population Mitotic Cells (%) [5]: 64.71% and 73.33% | Population Normal (%) [5]: 100% | Population Pyknosed Nuclei (%) [5]: 10.24% and 6.67% | Population Tubulin-Different-Phenotype (%) [5]: 4.69% and 11.86% | Total Cell Count [5]: 166 and 225 | Population Apoptotic (%) [6]: 35.48% and 83.87% | Population Fragmented Nuclei (%) [6]: 22.75% and 43.62% | Population Healthy Nuclei (%) [6]: 58.68% and 39.89% | Population Hoechst High Intensity Objects (%) [6]: 0% | Population Membrane Permeable-Phenotype (%) [6]: 14.29% and 37.33% | Population Mitochondria Different-Phenotype (%) [6]: 15.31% and 25.33% | Population Normal (%) [6]: 100% | Population Pyknosed Nuclei (%) [6]: 18.56% and 16.49% | Population Tubulin-Different-Phenotype (%) [6]: 40.82% and 89.33% | Total Cell Count [6]: 167 and 188
